Published values collected from several papers.
Protocols differ between the studies behind these lines.
CDK2: Cyclin-dependent kinase 2 (CDK2, Homo sapiens, UniProt P24941)
CDK2 with cyclin A: Cyclin-dependent kinase 2, with cyclin A (CDK2, Homo sapiens, UniProt P24941)
CDK2 with cyclin E: Cyclin-dependent kinase 2, with cyclin E (CDK2, Homo sapiens, UniProt P24941)

Structure (SMILES)	target	observed	action	technique	concentration	quantity	result
Cn1c2c(c3ccc(Cl)c(Cl)c31)C(C#N)C(C)(C)NC2=O (centres unmarked)	CDK2	thermal stability		DSF	10 µM	ΔTm	0.5 °C
Cc1ccc(NC(=O)c2ccc(C)c(C(F)(F)F)c2)cc1C#Cc1nn(C2CCC(O)CC2)c2ncnc(N)c12 (centres unmarked)	CDK2 with cyclin A	cell-free assay			10 µM	remaining signal	100%
CS(=O)(=O)CCNCc1ccc(-c2ccc3ncnc(Nc4ccc(OCc5cccc(F)c5)c(Cl)c4)c3c2)o1	CDK2 with cyclin A	cell-free assay			0.5 µM	remaining signal	94.5%
NS(=O)(=O)c1cc(NC(=O)Cc2ccccc2)ccc1Oc1cccc(Cl)c1	CDK2	cell-free assay		competition with immobilised ligand	1 µM	remaining binding	100%
FC(F)(F)Oc1cccc(-c2cnc3ccc(-c4ccncc4)nn23)c1	CDK2 with cyclin A	enzyme activity	inhibitor	radiometric	1 µM	activity vs control	26%
O=C(Nc1cnn(-c2csc(C(=O)NC3COC3)c2)c1)Nc1ccccc1Cl	CDK2 with cyclin E	enzyme activity	inhibitor		5 µM	remaining activity	99%
CN(C)C1CCN(CC#Cc2nn(C3CCCC3)c3nc(NCc4ccccc4)ncc23)C1 (centres unmarked)	CDK2 with cyclin A	enzyme activity	inhibitor	FRET	1 µM	inhibition	9%
Cn1c2c(c3ccc(Cl)c(Cl)c31)C(C#N)C1(CCNCC1)NC2=O (racemic)	CDK2	thermal stability		DSF	10 µM	ΔTm	0.1 °C
COc1cc2c(cc1OC)-c1[nH]nc(Nc3cccc(F)c3)c1C2	CDK2 with cyclin E	cell-free assay			0.5 µM	remaining signal	88.6%
Cn1c2c(Cl)c(Cl)ccc2c2cc[nH]c(=O)c21	CDK2	thermal stability		DSF	10 µM	ΔTm	0.6 °C
Cc1c[nH]c2nccc(Oc3c(F)cc(Nc4cc(Cl)nc(N)n4)cc3F)c12	CDK2	cell-free assay		competition with immobilised ligand	0.1 µM	remaining binding	99%
N#Cc1c(NC(=O)c2cccc3ccccc23)sc2c1CCCC2	CDK2 with cyclin E	cell-free assay			0.5 µM	remaining signal	89.1%
Cc1sc(C(=O)NC2COC2)cc1-n1cc(NC(=O)Nc2c(F)cccc2Cl)cn1	CDK2 with cyclin E	enzyme activity	inhibitor		10 µM	remaining activity	106%
CC(C)CC(=O)N1CCc2nc(-c3ccc(Br)cc3)nc(N(C)Cc3ccccc3)c2C1	CDK2	cell-free assay		competition with immobilised ligand	0.1 µM	remaining binding	80%
O=C1Cc2c([nH]c3ccc(Br)cc23)-c2ccccc2N1	CDK2 with cyclin E	cell-free assay			0.5 µM	remaining signal	51.9%
C[C@H](NC(=O)c1cnc2n1[C@](C)(Cc1ccc(C#N)cc1)C(=O)N2c1cc(Cl)c(F)c(Cl)c1)C(=O)NC1(c2ccccn2)CC1	CDK2	cell-free assay		competition with immobilised ligand	1 µM	remaining binding	100%

Structure (SMILES)	target	observed	action	technique	concentration	quantity	result
O=C(Nc1cnn(-c2csc(C(=O)NC3COC3)c2)c1)Nc1c(F)cccc1Cl	CDK2 with cyclin A	enzyme activity	inhibitor		5 µM	remaining activity	93.8%
C[C@H](c1ccnc(Nc2nc3ccc(-c4cc(N(C)C)ncn4)cc3[nH]2)c1)N1CCN(C(=O)CC(F)(F)F)CC1	CDK2	cell-free assay		competition with immobilised ligand	0.1 µM	remaining binding	100%
N#CCCc1ccc2c(c1)-c1[nH]c3ccc([N+](=O)[O-])cc3c1CC(=O)N2	CDK2 with cyclin A	cell-free assay			0.5 µM	remaining signal	2.93%
CSc1cccnc1N1CCN(Cc2nc3ccccc3[nH]2)CC1	CDK2	cell-free assay		competition with immobilised ligand	1 µM	remaining binding	95%
Cn1c2c(c3ccc(Cl)c(Cl)c31)C(C#N)C1(CCCC1)NC2=O (centres unmarked)	CDK2	thermal stability		DSF	10 µM	ΔTm	-0.5 °C
Cc1ccc(C(=O)NCc2ccsc2)cc1C#Cc1cn(C(C)C)c2ncnc(N)c12	CDK2 with cyclin E	enzyme activity	inhibitor		1 µM	activity vs control	108%
Cc1cc(-n2nc(Cc3cc(F)cc(C(F)(F)F)c3)nc2C)ccc1C(N)=O	CDK2	cell-free assay		competition with immobilised ligand	1 µM	remaining binding	100%
CN1CCC2(CC1)NC(=O)c1c(c3ccc(Cl)c(Cl)c3n1C)C2C#N (racemic)	CDK2	thermal stability		DSF	10 µM	ΔTm	0.1 °C
Cc1cc(NC(=O)c2cccc3cc(-c4cccc5[nH]nc(N)c45)ccc23)ccc1F	CDK2 with cyclin E	enzyme activity	inhibitor		0.1 µM	activity vs control	103%
CC(C)c1ccc(NC(=O)c2cccs2)c(-c2nc3ccccc3[nH]c2=O)c1	CDK2 with cyclin A	enzyme activity	inhibitor		1 µM	activity vs control	96%
O=C1NC(=O)c2cc(Nc3ccc(F)cc3)c(Nc3ccc(F)cc3)cc21	CDK2 with cyclin A	cell-free assay			0.5 µM	remaining signal	95.3%
CC1(C)NC(=O)c2[nH]c3c(Cl)c(Cl)ccc3c2C1C#N (centres unmarked)	CDK2	thermal stability		DSF	10 µM	ΔTm	-0.3 °C
COc1cc2c(Nc3ccc(Br)cc3F)ncnc2cc1OCC1CCN(C)CC1	CDK2 with cyclin E	cell-free assay			0.5 µM	remaining signal	101%
CN(c1ccnc(CNc2nc(Nc3ccc4c(c3)CC(=O)N4)ncc2C(F)(F)F)n1)S(C)(=O)=O	CDK2	cell-free assay		competition with immobilised ligand	1 µM	remaining binding	89%
CC(C)[C@H](CO)Nc1nc(Nc2cccc(Cl)c2)c2ncn(C(C)C)c2n1	CDK2 with cyclin A	cell-free assay			0.5 µM	remaining signal	6.91%
Cn1c2c(Cl)c(Cl)ccc2c2cn[nH]c(=O)c21	CDK2	thermal stability		DSF	10 µM	ΔTm	0.6 °C
